From ChEMBL document CHEMBL1795263, “Identification of 5-arylidene-4-thiazolidinone derivatives endowed with dual activity as aldose reductase inhibitors and antioxidant agents for the treatment of diabetic complications” (Eur J Med Chem, 2011) come the findings set out here.

Calls of active or inactive are those of the source. No cut-off for these calls is given here.

Assay [1] concerns the target Aldo-keto reductase family 1 member B1 (Bos taurus, UniProt P16116). Put plainly: Inhibition of bovine lens ALR2. Also noted: species or system Lens of camera-type eye. The procedure, abridged:
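ALR2 was purified from bovine lens by DE-52 ion exchange and Matrex Orange A affinity chromatography (0.8 U/mg). Assay at 37 °C with 4.67 mM D,L-glyceraldehyde and 0.11 mM NADPH in 0.25 M sodium phosphate pH 6.8, 0.38 M ammonium sulfate and 0.5 mM EDTA, with 1% (v/v) DMSO. IC50 was fitted by nonlinear one-site competition on log dose-inhibition curves from ≥7 concentrations; 95% confidence limits given.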

Assay [2] addresses Aldo-keto reductase family 1 member B1 (Bos taurus) (UniProt P16116). Put plainly: Inhibition of bovine lens ALR2 at 25 uM. The following applies: Lens of camera-type eye.
The test system of assay [3] is Brain. Description: Antioxidant activity against FeCl3/ascorbic acid-induced lipid peroxidation in rat brain homogenate at 100 uM by TBARS assay. It is filed as functional, tissue-based. A digest of the protocol:
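Fresh rat brain homogenised 10% (w/v) in phosphate buffer pH 7.4. Homogenate was incubated with 20 µM FeCl3 and 100 µM ascorbic acid (final) plus compound (100 uM) or α-tocopherol for 30 min at 37 °C. Thiobarbituric acid/HCl was added, then boiling, n-butanol extraction and A532 read. Values are nmol MDA/10 mg wet tissue from a tetramethoxypropane standard curve; mean ± S.E.M., ≥2 determinations in triplicate.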

One may read the IC50 as the midpoint of a concentration-inhibition curve. A low value points to higher potency. Broadly, the inhibition is the share of the control response that was lost under treatment.

On to `O=C(O)CN1C(=O)/C(=C\c2ccc(Oc3ccccc3)cc2)S/C1=N\c1ccccc1`, for which the IC50 in assay [1] came out at 4400 nM.
`O=C1NC(=O)/C(=C\C=C\c2ccccc2)S1`: the inhibition in assay [2] is 31%.
For the compound `O=C(O)CN1C(=O)S/C(=C\c2ccc(/C=C/c3ccc(C(F)(F)F)cc3)cc2)C1=O`, the outcome in assay [3] was Active. The compound also registered an IC50 in assay [1] of 1250 nM.
Regarding `O=C(O)CN1C(=O)S/C(=C\C=C\c2ccccc2)C1=O`, in assay [3], the result was Active. This compound also returned an IC50 in assay [1] of 1320 nM.
With `O=C(O)CN1C(=O)S/C(=C\c2ccc(Oc3ccccc3)cc2)C1=O`, in assay [1], the IC50 came to 70 nM.
In the case of `COc1ccc(/C=C/c2ccc(/C=C3\SC(=O)NC3=O)cc2)cc1`, the inhibition result in assay [2] was “inactive”.
For the compound `O=C(O)CN1C(=O)S/C(=C\C=C\c2ccc(C(F)(F)F)cc2)C1=O`, the result in assay [3] was Active. Also, half-maximal inhibition in assay [1] (IC50) was put at 300 nM.
Consider `O=C1NC(=O)/C(=C/c2ccc(/C=C/c3ccccc3)cc2)S1`, for which, in assay [2], the inhibition entry was “inactive”.
`Cc1ccc(/C=C/c2ccc(/C=C3\SC(=O)NC3=O)cc2)cc1`: the inhibition in assay [2] stood at 39%.
`COc1ccc(/C=C/C=C2/SC(=O)NC2=O)cc1` came in with an inhibition in assay [2] of 51%.
The same measure, in the same setting: next, `Cc1ccc(/C=C/C=C2/SC(=O)NC2=O)cc1`: 46%.
Same read-out and setting: next, `O=C1NC(=O)/C(=C/C=C/c2ccc(C(F)(F)F)cc2)S1`: 65%.
Consider `COc1ccc(/C=C/C=C2\SC(=O)N(CC(=O)O)C2=O)cc1`, for which the outcome in assay [3] was Active. The same compound returned an IC50 in assay [1] of 850 nM.
Turning to `O=C(O)CN1C(=O)/C(=C\c2ccc(OCc3ccccc3)cc2)S/C1=N\c1ccccc1`, half-maximal inhibition in assay [1] (IC50) was put at 4900 nM. This lies in the single-digit micromolar range.
Turning to `Cc1ccc(/C=C/C=C2\SC(=O)N(CC(=O)O)C2=O)cc1`, the outcome in assay [3] was Active. For the same compound, 1050 nM corresponded to half-maximal inhibition in assay [1] (IC50).
`Cc1ccc(/C=C/c2ccc(/C=C3\SC(=O)N(CC(=O)O)C3=O)cc2)cc1`: the outcome in assay [3] was Active. In assay [1], this compound registered an IC50 of 350 nM.
On the same counts, the results for `COc1ccc(/C=C/c2ccc(/C=C3\SC(=O)N(CC(=O)O)C3=O)cc2)cc1` are “Active” and 250 nM.
Consider `O=C1NC(=O)/C(=C/c2ccc(/C=C/c3ccc(C(F)(F)F)cc3)cc2)S1`, for which the inhibition in assay [2] was 29%.
With `O=C(O)CN1C(=O)S/C(=C\c2ccc(/C=C/c3ccccc3)cc2)C1=O`, the outcome in assay [3] was Active. Also, the IC50 in assay [1] was found to be 270 nM.
`O=C(O)CN1C(=O)/C(=C\c2ccc3ccccc3c2)S/C1=N\c1ccccc1`: in assay [1], inhibition was half-maximal at 2700 nM (IC50).
